Assay outcomes from PubChem.
SENP8 block-1 = human SENP8 protease inhibitors, primary screen, biochemical, fluorescence, Nedd8 protein substrate, uHTS. recombinant SENP8. Sentrin-specific protease 8 (Homo sapiens), Q96LD8. 360,000 tested, 0.64% active. inhibition, % at 20 µM; in the data active means inhibition mostly above about 40%, no sharp cut-off; inactive means mostly below about 27%
Target sequence (Q96LD8 whole entry, looked up): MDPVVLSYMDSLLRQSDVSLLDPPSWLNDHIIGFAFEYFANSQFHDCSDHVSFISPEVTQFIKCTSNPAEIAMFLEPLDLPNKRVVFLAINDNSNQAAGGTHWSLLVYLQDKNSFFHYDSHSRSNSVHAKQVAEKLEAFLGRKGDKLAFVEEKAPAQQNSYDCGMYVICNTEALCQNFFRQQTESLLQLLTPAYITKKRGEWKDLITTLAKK
SENP1 inh = human SENP1 catalytic domain inhibitors, primary screen, biochemical, FRET, uHTS; Sentrin-specific protease 1 (Homo sapiens), Q9P0U3; recombinant SENP1 catalytic domain, CyPet-SUMO1-YPet FRET cleavage; inhibition, % at 10 µM; 360,000 tested, 0.21% active;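 active means inhibition at least 30% at 10 µM, raw YFP signal under a set limit, fluorescence ratio 0.5 to 1.5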;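 further: 0% = enzyme with DMSO and 100% = no enzyme wells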
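Assay system – human recombinant His6-tagged SENP1 catalytic domain enzyme · Input – SENP1 enzyme, 20 pM final · Buffer or medium – Tris pH 8 buffer plus EDTA, NaCl, BME, BSA, NP40, catalase · Schedule – 50 min reaction at room temperature · Technique – FRET read of cyan and yellow fluorescence · Control set – no-enzyme wells low, DMSO-plus-enzyme wells high control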
SENP7 inh = SENP7 protease inhibitors, primary screen, biochemical, luminescence, uHTS; recombinant SENP7, Z-RLRGG-aminoluciferin luminescence, 40 min; AID 434973, 2010; 330,000 tested, 1.5% active; inhibition, % at 5 µM; Sentrin-specific protease 7 (Homo sapiens), Q9BQF6;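 active means inhibition above about 50% at the single test dose, limit read from the data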;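 further: plate controls were DMSO with enzyme for no effect and no enzyme buffer wells for full effect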
HSP90 inh = HSP90 inhibitors, primary screen, cell lysate, luminescence; 290,000 tested, 0.91% active; Rabbit reticulocyte lysate, luciferase refolding luminescence, 3 h; Heat shock protein HSP 90 (rabbit reticulocyte lysate; luciferase refolding); inhibition, % at 5.6 µM; AID 1789, 2009;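 active means inhibition above the screen-wide mean plus 3 SD, computed separately per campaign, cut at about 16% in these data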;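 further: 0% = DMSO wells and 100% = 60 µM geldanamycin wells; inhibitors lower the luminescence because luciferase stays unfolded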
SENP6 inh = SENP6 protease inhibitors, primary screen, biochemical, luminescence, uHTS | Sentrin-specific protease 6 (Homo sapiens), Q9GZR1 | inhibition, % at 10 µM | Recombinant SENP6 catalytic domain, aminoluciferin luminescence | 330,000 tested, 1.8% active;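 active means inhibition above about 50% at the single tested dose, limit read from the data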;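 further: plate controls were DMSO wells with enzyme for no effect and DMSO wells lacking enzyme for full effect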
SENP8 block-2 = SENP8 protease inhibitors, primary screen, biochemical, luminescence | Sentrin-specific protease 8 (Homo sapiens), Q96LD8 | purified SENP8, Z-RLRGG-aminoluciferin cleavage | inhibition, % at 10 µM | 330,000 tested, 1.2% active | AID 2540, 2010; in the data active means inhibition above about 50%
SENP8 conf = SENP8 protease inhibitors, retest, confirmation, biochemical, luminescence, single concentration | shares compounds with SENP7 inh | Recombinant SENP8, Z-RLRGG-aminoluciferin luminescence, 60 min | inhibition, % at 12.5 µM | 6,200 tested, 40% active;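 active means mean inhibition across replicates above about 50%, limit read from the data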
SENP6 confirm = SENP6 protease inhibitors, confirmation, biochemical, luminescence, single concentration. inhibition, % at 12.5 µM. shares compounds with SENP7 inh. recombinant SENP6, Z-RLRGG-aminoluciferin luminescence. 6,200 tested, 58% active. AID 488915, 2010
SENP7 conf = SENP7 protease inhibitors, retest, confirmation, biochemical, luminescence, single concentration; shares compounds with SENP7 inh; recombinant SENP7, Z-RLRGG-aminoluciferin luminescence, 40 min; inhibition, % at 12.5 µM; 6,200 tested, 69% active; AID 488917, 2010
Casp3 select = caspase-3 protease inhibitors, confirmation, selectivity assay for SENP inhibitor project, biochemical, single concentration; shares compounds with SENP7 inh; purified caspase-3, Z-DEVD-aminoluciferin luminescence, 60 min; inhibition, % at 12.5 µM; 6,200 tested, 60% active;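 active means mean inhibition above about 50%, limit read from the data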;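 further: plate controls were enzyme with DMSO for no effect and wells without caspase-3 for full effect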
Target sequence (P42574 28-227 limits assumed): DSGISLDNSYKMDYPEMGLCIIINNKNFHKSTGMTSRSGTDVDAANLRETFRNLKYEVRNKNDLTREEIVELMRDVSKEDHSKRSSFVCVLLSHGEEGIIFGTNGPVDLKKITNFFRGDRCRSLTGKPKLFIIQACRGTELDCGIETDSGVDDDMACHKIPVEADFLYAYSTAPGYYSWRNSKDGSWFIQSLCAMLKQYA
Luc interf = counter-screen for SENP inhibitors: luminescence interference | 6,200 tested, 39% active | AID 488919 | inhibition, % at 12.5 µM | shares compounds with SENP7 inh | Pre-incubated SENP8/Z-RLRGG-aminoluciferin, luciferase luminescence interference;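 active means mean inhibition above about 50% when retested at one dose, limit read from the data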;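 further: plate controls were DMSO wells with completed reaction for no effect and substrate without enzyme for full effect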
* marks the source's active call; other numbers are inactive results; / = no result given. Hits are enriched below; roughly 2.9% of the tested compounds scored in any of these assays.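 How the source made its calls, unless noted: active means mean inhibition above about 50% in the one-dose retest (limit read from the data); inactive means the rest.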

SMILES	SENP8 block-1	SENP1 inh	SENP7 inh	HSP90 inh	SENP6 inh	SENP8 block-2	SENP8 conf	SENP6 confirm	SENP7 conf	Casp3 select	Luc interf
CCCSc1nn2c(=O)c3ccccc3nc2s1	7	1	45	-2	64*	37	67*	65*	89*	83*	65*
Nc1ccccc1Sc1nc2ccccc2[nH]1	-6	1	23	1	61*	57*	61*	58*	84*	86*	72*
CCOc1cccc(-c2nc3cc(C)ccc3o2)c1	14	0	46	-2	79*	40	24	49	83*	45	36
Cc1cc(C)c(CN2CCN(C(=O)Cn3cnc4c(OCc5ccccc5)ncnc43)CC2)c(C)c1	14	0	-1	/	-9	2	/	/	/	/	/
COc1ccc2c(CN(Cc3ccccc3)Cc3ccccc3)cc(=O)oc2c1	-86	-1	/	/	/	/	/	/	/	/	/
O=C(Nc1scc(-c2ccccc2)c1C(=O)O)c1ccc(F)cc1	-77	-1	71*	14	91*	92*	93*	94*	102*	96*	92*
CNC(C)C#Cc1ccc2c(=O)c3c(OC)cccc3oc2c1 (stereo not drawn)	/	/	-8	-2	-3	-19	/	/	/	/	/
O=C(CSc1ccccn1)c1ccc2c(c1)OCO2	12	1	73*	3	84*	54*	41	70*	92*	84*	75*
CCc1ccccc1NC(=O)Nc1cccn(Cc2ccccc2F)c1=O	-398	1	0	5	-29	-12	/	/	/	/	/
COc1ccc([C@@H]2CC(=O)c3c(O)cc(O)cc3O2)cc1O	3	0	4	/	28	15	/	/	/	/	/
Clc1ccc(CN=C2Nc3ccccc3CS2)cc1	11	0	60*	1	69*	44	66*	68*	87*	48	80*
CCOc1ccc(-c2nnc(SCC(=O)O)n2Cc2ccccc2)cc1	3	0	0	-2	-4	-2	/	/	/	/	/
COC(=O)c1ccc(COC(=O)c2ccccn2)cc1	13	3	82*	-4	75*	50	76*	74*	91*	92*	76*
O=C1NC(=Nc2ccccc2)S/C1=C/c1cccs1	10	-2	32	1	17	59*	27	46	20	39	23
NCCNc1cc(N2CCCC2)ccc1[N+](=O)[O-]	20	5	77*	2	-12	1	-29	-14	-5	-6	-7
